Active and inactive are the calls of the source. The rule behind the calls is not given here.
Tests used:
Nucleic Acid [1] = assay: Binding affinity to human telomeric AGGG(TTAGGG)3 quadruplex assessed as fluorescence quenching at 10 uM after 3 mins by fluorescence titration method; assay type: nucleic-acid assay
Procedure, shortened: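 Ligand held at 10 µM (final 2% DMSO) in K-phosphate/70 mM KCl buffer, pH 7.0, 25 °C, titrated with 100–160 µM annealed quadruplex in 5–10 µL additions, ≥3 min equilibration each. Emission recorded 400–600 nm. Fraction free ligand from the change in emission maximum, plotted against quadruplex concentration and fitted for Kb and n; ≥3 experiments.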

Nucleic Acid [2] = assay: Binding affinity to satellite DNA by UV titration method method; assay type: nucleic-acid assay
A549 = assay: Cytotoxicity against human A549 cells after 5 days by MTT assay; assay type: functional, cell-based; details: for IC50: A549, 120 h
Procedure, shortened: (§1)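 Cells kept in RPMI-1640 with 10% FCS, 2 mM glutamine and gentamycin, 37 °C, 5% CO2. Seeded at 1000–3000/well, attached 24 h, then given 0.1–100 µM drug for 5 days; 0.2% DMSO controls. MTT added for 4 h, formazan dissolved in acidified isopropanol, A570 read. Eight replicates per point. IC50 read graphically from growth curves; mean ± SD of three experiments.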

NIH3T3 [3] = assay: Cytotoxicity against mouse NIH/3T3 cells assessed as growth inhibition at 0.1 to 100 uM after 5 days by MTT assay; assay type: cell-based; details: nih3t3, 120 h
Procedure, shortened: (§2)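 Mouse embryo fibroblasts grown with bovine calf serum in place of fetal serum. Plated at 1000–3000/well, attached 24 h, then exposed to 0.1–100 µM drug at 37 °C for 5 days alongside 0.2% DMSO controls. MTT for 4 h, acidified isopropanol, A570 read. Eight replicates per point; IC50 taken graphically, mean ± SD of three experiments.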

[4] = target: DNA polymerase I, thermostable (Thermus aquaticus) (UniProt P19821); assay: Inhibition of Thermus aquaticus taq polymerase at 0.1 to 50 uM after 72 hrs by ELISA based TRAP assay
Procedure, shortened: (§3)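 A549 cells exposed to compound at several concentrations for 72 h. Extracts (1–3 × 10^5 cell equivalents) run in a TRAP PCR-ELISA: P1-TS extension 20 min at 25 °C, then 30 PCR cycles, with an internal standard. Telomerase activity comes from elongation products; Taq activity from internal-standard amplification. Heat-inactivated extract serves as negative control. Triplicates, mean ± SEM, paired t-test.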

M14 = assay: Cytotoxicity against human M14 cells after 5 days by MTT assay; assay type: functional, cell-based; details: for IC50: M14, 120 h; procedure, shortened: as §1
Nucleic Acid [5] = assay: Binding affinity to human telomeric AGGG(TTAGGG)3 quadruplex after 4 secs by circular dichroism spectroscopy analysis; assay type: nucleic-acid assay
Nucleic Acid [6] = assay: Binding affinity to human telomeric AGGG(TTAGGG)3 quadruplex in first binding event at 480 to 640 uM every 300 to 400 secs at pH 7 by isothermal titration calorimetry analysis; assay type: nucleic-acid assay
Procedure, shortened: (§4)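 Isothermal titration calorimetry at 25 °C, pH 7.0 (20 mM K phosphate, 70 mM KCl, 0.1 mM EDTA). Quadruplex annealed 90 °C for 5 min, slow-cooled, held 24 h at 4 °C, used at 30–40 µM. Ligand 480–640 µM, 5–10 µL injections every 300/400 s, 25–50 injections. First injection discarded; dilution heat subtracted; multiple-sites fit gives Kb for each sequential event.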

[7] = target: Telomerase reverse transcriptase (Homo sapiens) (UniProt O14746); assay: Inhibition of telomerase in human A549 cells at 5 uM after 72 hrs by ELISA based TRAP assay; assay type: cell-based; procedure, shortened: as §3
Nucleic Acid [8] = assay: Binding affinity to duplex DNA d(CGCGAATTCGCG)2 duplex at pH 7 by isothermal titration calorimetry method; assay type: nucleic-acid assay
Procedure, shortened: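 ITC at 298 K. Ligand dissolved in the DNA buffer (20 mM potassium phosphate, 70 mM KCl, 0.1 mM EDTA, pH 7.0). 480–640 µM ligand injected in 5–10 µL aliquots into 30–40 µM annealed duplex every 300 or 400 s, 25–50 injections, stirring 150 rpm. Heats corrected for ligand dilution; isotherms fitted for Kb, ΔH and n.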

Nucleic Acid [9] = assay: Binding affinity to human telomeric AGGG(TTAGGG)3 quadruplex in second binding event at 480 to 640 uM every 300 to 400 secs at pH 7 by isothermal titration calorimetry method; assay type: nucleic-acid assay; procedure, shortened: as §4
Nucleic Acid [10] = assay: Binding affinity to human telomeric AGGG(TTAGGG)3 quadruplex assessed as melting temperature at 1:1 compound to DNA ratio at pH 7 by UV-visible spectrophotometer analysis; assay type: nucleic-acid assay
Procedure, shortened: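 UV melting of 25 µM annealed quadruplex alone or with ligand at 1:1 or 2:1 ligand/DNA, pH 7.0 K-phosphate/KCl buffer. Absorbance at 295 nm, 20–85 °C, heating at 0.5 °C/min, 1 mm path. Tm taken as mean ± SD of at least three runs.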

[11] = target: Telomerase reverse transcriptase (Homo sapiens) (UniProt O14746); assay: Inhibition of telomerase in human A549 cells after 72 hrs by ELISA based TRAP assay; assay type: cell-based; procedure, shortened: as §3
[12] = target: DNA polymerase I, thermostable (Thermus aquaticus) (UniProt P19821); assay: Inhibition of Thermus aquaticus taq polymerase at 10 to 100 uM after 72 hrs by ELISA based TRAP assay; procedure, shortened: as §3
NIH3T3 [13] = assay: Cytotoxicity against mouse NIH/3T3 cells after 5 days by MTT assay; assay type: cell-based; details: NIH3T3, 120 h; procedure, shortened: as §2
[14] = target: Telomerase reverse transcriptase (Homo sapiens) (UniProt O14746); assay: Inhibition of telomerase in human A549 cells at 0.05 to 100 uM after 72 hrs by ELISA based TRAP assay; assay type: cell-based; procedure, shortened: as §3
[15] = target: DNA polymerase I, thermostable (Thermus aquaticus) (UniProt P19821); assay: Inhibition of Thermus aquaticus taq polymerase at 0.5 to 100 uM after 72 hrs by ELISA based TRAP assay; procedure, shortened: as §3

Chain of DNA polymerase I, thermostable (Thermus aquaticus) (P19821 whole entry): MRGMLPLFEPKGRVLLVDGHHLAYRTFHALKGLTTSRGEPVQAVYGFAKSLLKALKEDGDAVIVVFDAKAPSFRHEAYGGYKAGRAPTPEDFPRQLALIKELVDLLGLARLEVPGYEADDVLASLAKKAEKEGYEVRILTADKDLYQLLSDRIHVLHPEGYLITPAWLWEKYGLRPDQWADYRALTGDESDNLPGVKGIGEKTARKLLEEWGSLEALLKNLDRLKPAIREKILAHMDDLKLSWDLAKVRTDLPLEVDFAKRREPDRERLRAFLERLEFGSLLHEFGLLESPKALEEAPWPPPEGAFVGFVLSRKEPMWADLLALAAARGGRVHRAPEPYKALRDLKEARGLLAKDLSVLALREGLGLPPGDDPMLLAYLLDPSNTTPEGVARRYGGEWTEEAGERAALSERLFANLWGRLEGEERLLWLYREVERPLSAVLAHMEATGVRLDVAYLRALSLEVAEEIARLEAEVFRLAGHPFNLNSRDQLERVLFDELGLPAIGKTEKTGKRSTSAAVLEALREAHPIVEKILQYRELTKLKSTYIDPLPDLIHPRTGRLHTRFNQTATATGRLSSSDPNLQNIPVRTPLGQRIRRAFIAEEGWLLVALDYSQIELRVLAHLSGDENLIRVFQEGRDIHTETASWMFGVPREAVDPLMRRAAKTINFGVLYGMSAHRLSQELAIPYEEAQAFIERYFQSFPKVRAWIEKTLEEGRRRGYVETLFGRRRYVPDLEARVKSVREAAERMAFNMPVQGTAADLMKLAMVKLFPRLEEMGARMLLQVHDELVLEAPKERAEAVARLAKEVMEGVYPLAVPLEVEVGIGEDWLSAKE
Chain of Telomerase reverse transcriptase (Homo sapiens) (O14746 whole entry): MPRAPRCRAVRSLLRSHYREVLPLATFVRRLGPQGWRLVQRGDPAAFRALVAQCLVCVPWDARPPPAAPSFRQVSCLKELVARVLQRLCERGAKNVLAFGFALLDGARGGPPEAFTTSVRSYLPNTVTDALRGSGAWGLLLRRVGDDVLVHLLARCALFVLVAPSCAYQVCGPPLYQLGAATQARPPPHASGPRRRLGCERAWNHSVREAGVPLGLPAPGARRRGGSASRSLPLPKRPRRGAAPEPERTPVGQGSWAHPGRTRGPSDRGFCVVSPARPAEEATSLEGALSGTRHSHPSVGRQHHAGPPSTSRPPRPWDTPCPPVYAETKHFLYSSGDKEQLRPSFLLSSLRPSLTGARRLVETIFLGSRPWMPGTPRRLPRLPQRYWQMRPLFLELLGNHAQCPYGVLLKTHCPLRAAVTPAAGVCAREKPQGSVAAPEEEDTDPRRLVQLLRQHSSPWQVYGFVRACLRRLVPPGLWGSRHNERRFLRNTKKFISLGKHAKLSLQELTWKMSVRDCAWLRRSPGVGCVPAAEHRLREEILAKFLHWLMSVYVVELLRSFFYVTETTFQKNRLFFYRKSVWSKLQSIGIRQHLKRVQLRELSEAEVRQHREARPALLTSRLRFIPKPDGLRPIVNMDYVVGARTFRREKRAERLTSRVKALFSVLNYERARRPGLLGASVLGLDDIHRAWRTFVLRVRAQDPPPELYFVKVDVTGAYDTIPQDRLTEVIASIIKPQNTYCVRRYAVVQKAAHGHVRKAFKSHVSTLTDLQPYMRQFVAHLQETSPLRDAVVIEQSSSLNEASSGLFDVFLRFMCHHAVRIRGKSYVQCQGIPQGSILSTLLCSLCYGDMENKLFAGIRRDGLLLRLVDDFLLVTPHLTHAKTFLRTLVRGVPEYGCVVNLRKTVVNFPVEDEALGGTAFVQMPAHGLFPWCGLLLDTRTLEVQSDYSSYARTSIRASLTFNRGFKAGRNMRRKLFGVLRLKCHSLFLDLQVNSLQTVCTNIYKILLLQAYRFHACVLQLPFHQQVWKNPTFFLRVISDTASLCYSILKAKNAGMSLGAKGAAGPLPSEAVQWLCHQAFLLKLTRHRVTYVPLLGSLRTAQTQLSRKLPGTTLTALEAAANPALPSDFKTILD

Kb (Nucleic Acid [1]) [×10⁵ /M] | Activity (Nucleic Acid [5]) | Kb (Nucleic Acid [6]) | Tm (Nucleic Acid [10]) [°C] | inhibition [11] | Structure (SMILES) | growth inhibition (GI) (A549) | IC50 (A549) [µM] | growth inhibition (GI) (M14) | IC50 (M14) [µM] | also measured
12 | – | – | – | – | O=C(CCN1CCCC1)Nc1cc2c3c(cc(NC(=O)CCN4CCCC4)cc3c1)C(=O)N(CCN1CCCC1)C2=O | – | – | – | – | –
30 | Active | 2 ×10⁷ /M | 60 | Dose-dependent effect | O=C(CCN1CCCC1)Nc1cc2c3c(cc(NC(=O)CCN4CCCC4)cc3c1)C(=O)N(CCCN1CCCC1)C2=O | Dose-dependent effect | 5.2 | Dose-dependent effect | 1.5 | Activity (Nucleic Acid [2]): inactive; Activity (NIH3T3 [3]): Non-toxic; inhibition [4]: inactive; inhibition [7]: 50%; Kb (Nucleic Acid [8]): 5 ×10⁵ /M; Kb (Nucleic Acid [9]): 5 ×10⁵ /M
9 | – | – | – | – | O=C(CCN1CCCC1)Nc1cc2c3c(cc(NC(=O)CCN4CCCC4)cc3c1)C(=O)N(CCN1CCCCC1)C2=O | – | – | – | – | –
9 | – | – | – | – | O=C(CCN1CCCC1)Nc1cc2c3c(cc(NC(=O)CCN4CCCC4)cc3c1)C(=O)N(CCCN1CCN(C(=O)CCN3CCCC3)CC1)C2=O | – | – | – | – | –
24 | Active | 5 ×10⁷ /M | 60 | Dose-dependent effect | O=C(CCN1CCCC1)Nc1cc2c3c(cc(NC(=O)CCN4CCCC4)cc3c1)C(=O)N(CCCN1CCCCC1)C2=O | Dose-dependent effect | 9.9 | Dose-dependent effect | 8 | Activity (Nucleic Acid [2]): inactive; inhibition [12]: Active; inhibition [7]: 26%; IC50 (NIH3T3 [13]): 43.3 µM; Kb (Nucleic Acid [9]): 6 ×10⁵ /M
7 | – | – | – | – | O=C(CCN1CCCC1)Nc1cc2c3c(cc(NC(=O)CCN4CCCC4)cc3c1)C(=O)N(CCN1CCN(C(=O)CCN3CCCC3)CC1)C2=O | – | – | – | – | –
6 | – | – | – | – | CN(C)CCN1C(=O)c2cc(NC(=O)CCN3CCCC3)cc3cc(NC(=O)CCN4CCCC4)cc(c23)C1=O | – | – | – | – | –
10 | Active | 4 ×10⁵ /M | 60 | Dose-dependent effect | O=C(CCN1CCCC1)Nc1cc2c3c(cc(NC(=O)CCN4CCCC4)cc3c1)C(=O)N(CCCN1CCOCC1)C2=O | Dose-dependent effect | 40.3 | Dose-dependent effect | 34.7 | inhibition [14]: Active; IC50 (NIH3T3 [13]): 4.6 µM; inhibition [15]: Active

— ChEMBL document CHEMBL1921743, “Design, synthesis, biophysical and biological studies of trisubstituted naphthalimides as G-quadruplex ligands” (Bioorg Med Chem, 2011)
